Test results: ChEMBL document CHEMBL3407369, “Exploration of cyanine compounds as selective inhibitors of protein arginine methyltransferases: synthesis and biological evaluation” (J Med Chem, 2015)
Calls of active or inactive are those of the source. The calls are words filed in the database; no cut-off is given here.

How the values were obtained:
[1] = target: T1, Protein arginine N-methyltransferase 1 (Homo sapiens, UniProt Q99873); experiment: Displacement of [3H]-SAM from recombinant His6-tagged PRMT1 (unknown origin) expressed in Escherichia coli BL21(DE3) at 10 uM incubated for 5 mins prior to H4(1 to 20)-BTN peptide addition measured after 8 mins by scintillation proximity assay
How it was run: (§1)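 His6-PRMT1 (0.02 µM) was purified from E. coli BL21(DE3) on Ni-NTA. It was preincubated 5 min with compound (10, 30 or 90 µM) and [3H]SAM (0.5 µM) in 50 mM HEPES pH 8.0, 1 mM EDTA, 50 mM NaCl, 0.5 mM DTT at ~25 °C. Biotinylated H4(1–20) peptide (1 µM) was added and the reaction run 8 min. It was quenched with isopropanol and read with streptavidin SPA beads. % inhibition was taken against water (full activity) and no-peptide blanks.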
Target sequence in this assay (Q99873 whole entry, looked up): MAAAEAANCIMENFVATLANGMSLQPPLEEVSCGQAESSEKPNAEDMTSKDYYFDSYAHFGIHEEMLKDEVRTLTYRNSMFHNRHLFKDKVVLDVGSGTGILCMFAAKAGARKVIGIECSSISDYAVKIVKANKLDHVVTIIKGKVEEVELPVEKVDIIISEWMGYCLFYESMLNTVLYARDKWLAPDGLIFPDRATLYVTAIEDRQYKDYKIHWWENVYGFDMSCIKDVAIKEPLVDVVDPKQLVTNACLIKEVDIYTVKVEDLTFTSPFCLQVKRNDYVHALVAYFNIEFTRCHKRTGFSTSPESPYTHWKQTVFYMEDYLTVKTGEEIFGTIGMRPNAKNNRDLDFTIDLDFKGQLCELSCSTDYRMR

[2] = target: T1, Protein arginine N-methyltransferase 1; experiment: Displacement of [3H]-SAM from recombinant His6-tagged PRMT1 (unknown origin) expressed in Escherichia coli BL21(DE3) incubated for 5 mins prior to H4(1 to 20)-BTN peptide addition measured after 8 mins by scintillation proximity assay
How it was run: (§2)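 Serial compound dilutions were tested in the same SPA format (His-tagged enzyme purified from E. coli BL21(DE3), 5 min preincubation, H4(1–20)-biotin substrate, 8 min reaction, ~25 °C, HEPES pH 8.0 buffer). [3H]SAM and peptide were set near their predetermined Km values for each enzyme. Remaining activity was fitted to a Hill-modified IC50 equation, giving IC50 and Hill coefficient.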
Target sequence in this assay (Q99873 whole entry): as the sequence (Q99873 whole entry, looked up) above

[3] = target: T1, Protein arginine N-methyltransferase 1; experiment: Displacement of [3H]-SAM from recombinant His6-tagged PRMT1 (unknown origin) expressed in Escherichia coli BL21(DE3) at 30 uM incubated for 5 mins prior to H4(1 to 20)-BTN peptide addition measured after 8 mins by scintillation proximity assay; how it was run: as §1
Target sequence in this assay (Q99873 whole entry, looked up): as above

[4] = target: T1, Protein arginine N-methyltransferase 1; experiment: Displacement of [3H]-SAM from recombinant His6-tagged PRMT1 (unknown origin) expressed in Escherichia coli BL21(DE3) at 90 uM incubated for 5 mins prior to H4(1 to 20)-BTN peptide addition measured after 8 mins by scintillation proximity assay; how it was run: as §1
Target sequence in this assay (Q99873 whole entry, looked up): as above

[5] = target: Protein arginine N-methyltransferase 5 (Homo sapiens, UniProt O14744); experiment: Displacement of [3H]-SAM from recombinant His6-tagged PRMT5 (unknown origin) expressed in Escherichia coli BL21(DE3) incubated for 5 mins prior to H4(1 to 20)-BTN peptide addition measured after 8 mins by scintillation proximity assay
How it was run: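 Recombinant His6-PRMT5 was purified on Ni-NTA after IPTG induction in E. coli BL21(DE3). [3H]SAM and H4(1–20)BTN were set near their predetermined Km. Serially diluted compound was preincubated 5 min before peptide addition, reacted 8 min, isopropanol-quenched, and read with streptavidin SPA beads. IC50 and nH came from a Hill fit.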

[6] = target: Protein arginine N-methyltransferase 8 (Homo sapiens, UniProt Q9NR22); experiment: Displacement of [3H]-SAM from recombinant His6-tagged PRMT8 (unknown origin) expressed in Escherichia coli BL21(DE3) incubated for 5 mins prior to H4(1 to 20)-BTN peptide addition measured after 8 mins by scintillation proximity assay; how it was run: as §2
[7] = target: T2, Histone-arginine methyltransferase CARM1 (Homo sapiens, UniProt Q86X55); experiment: Displacement of [3H]-SAM from recombinant GST-tagged CARM1 (unknown origin) expressed in Escherichia coli BL21(DE3) incubated for 5 mins prior to H3.3 protein addition measured after 8 mins by P81 filter paper binding assay
T2 sequence (Q86X55 whole entry): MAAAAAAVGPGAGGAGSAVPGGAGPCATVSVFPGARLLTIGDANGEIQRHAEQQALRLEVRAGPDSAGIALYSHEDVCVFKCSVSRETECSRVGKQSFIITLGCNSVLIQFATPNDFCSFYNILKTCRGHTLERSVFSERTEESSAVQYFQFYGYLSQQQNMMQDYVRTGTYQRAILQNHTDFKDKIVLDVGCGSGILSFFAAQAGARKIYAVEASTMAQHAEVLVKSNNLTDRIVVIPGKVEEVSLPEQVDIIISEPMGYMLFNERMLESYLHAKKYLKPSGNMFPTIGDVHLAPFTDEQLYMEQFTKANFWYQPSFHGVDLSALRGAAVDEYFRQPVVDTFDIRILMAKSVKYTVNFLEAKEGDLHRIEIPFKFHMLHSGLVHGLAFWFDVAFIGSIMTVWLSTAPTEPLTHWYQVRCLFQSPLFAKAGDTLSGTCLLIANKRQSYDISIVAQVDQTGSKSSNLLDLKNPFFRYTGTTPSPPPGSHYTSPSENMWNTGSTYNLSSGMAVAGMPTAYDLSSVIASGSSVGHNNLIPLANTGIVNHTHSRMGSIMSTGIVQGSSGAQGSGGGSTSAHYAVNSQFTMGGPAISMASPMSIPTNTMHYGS

Homo sapiens [8] = species on record: Homo sapiens; experiment: Selectivity ratio of IC50 for recombinant […] (unknown origin) to IC50 for recombinant His6-tagged PRMT1 (unknown origin)
Homo sapiens [9] = species on record: Homo sapiens; experiment: Selectivity ratio of IC50 for recombinant His6-tagged PRMT5 (unknown origin) to IC50 for recombinant His6-tagged PRMT1 (unknown origin)
Homo sapiens [10] = species on record: Homo sapiens; experiment: Selectivity ratio of IC50 for recombinant His6-tagged PRMT8 (unknown origin) to IC50 for recombinant His6-tagged PRMT1 (unknown origin)

Protein arginine N-methyltransferase 5, sequence (O14744 whole entry): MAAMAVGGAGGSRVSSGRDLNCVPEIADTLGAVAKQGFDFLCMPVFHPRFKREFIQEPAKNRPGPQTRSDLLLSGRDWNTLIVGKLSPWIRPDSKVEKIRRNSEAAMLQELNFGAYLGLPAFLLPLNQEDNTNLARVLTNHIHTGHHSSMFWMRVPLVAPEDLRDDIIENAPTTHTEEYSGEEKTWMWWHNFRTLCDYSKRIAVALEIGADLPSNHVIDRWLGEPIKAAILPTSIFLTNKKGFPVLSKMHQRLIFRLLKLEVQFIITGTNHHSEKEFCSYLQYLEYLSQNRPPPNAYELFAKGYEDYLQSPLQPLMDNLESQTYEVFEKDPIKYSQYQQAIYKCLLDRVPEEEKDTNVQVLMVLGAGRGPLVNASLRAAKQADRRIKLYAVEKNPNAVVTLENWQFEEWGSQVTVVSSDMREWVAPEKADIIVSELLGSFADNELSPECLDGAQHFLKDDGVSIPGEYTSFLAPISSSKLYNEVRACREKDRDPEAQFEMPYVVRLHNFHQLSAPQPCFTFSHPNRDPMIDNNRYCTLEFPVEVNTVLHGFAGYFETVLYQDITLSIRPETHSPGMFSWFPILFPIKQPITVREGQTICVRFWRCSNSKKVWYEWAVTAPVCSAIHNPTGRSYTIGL
Protein arginine N-methyltransferase 8, sequence (Q9NR22 whole entry): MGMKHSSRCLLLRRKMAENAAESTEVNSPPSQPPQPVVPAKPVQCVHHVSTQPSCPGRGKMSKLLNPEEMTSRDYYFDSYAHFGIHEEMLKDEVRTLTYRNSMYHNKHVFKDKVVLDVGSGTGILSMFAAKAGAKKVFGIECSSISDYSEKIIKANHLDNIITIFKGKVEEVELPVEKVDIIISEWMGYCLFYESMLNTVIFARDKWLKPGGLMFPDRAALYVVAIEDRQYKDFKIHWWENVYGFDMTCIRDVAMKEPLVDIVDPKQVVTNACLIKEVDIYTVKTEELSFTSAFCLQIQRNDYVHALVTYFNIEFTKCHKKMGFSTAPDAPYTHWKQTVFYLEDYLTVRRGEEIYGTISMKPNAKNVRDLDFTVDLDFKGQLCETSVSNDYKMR

inhibition [1] | IC50 [2] | Structure (SMILES) | other results
96.3% | 1.81 µM | CC1(C)C(/C=C/C(Cl)=C/C=C2/N(CCCc3ccccc3)c3ccc4ccccc4c3C2(C)C)=[N+](CCCc2ccccc2)c2ccc3ccccc3c21 | 
inactive |  | CC1=[N+](CCCc2ccccc2)c2ccccc2C1(C)C | inhibition [3]: inactive; inhibition [4]: 80%
93% | 2.67 µM | CCCCN1/C(=C/C=C/c2sc3cc(Br)ccc3[n+]2CCCC)Sc2cc(Br)ccc21 | 
40% |  | CCN1/C(=C/C=C/c2sc3c4ccccc4ccc3[n+]2CC)Sc2c1ccc1ccccc21 | 
inactive |  | CN1/C(=C/C=C/C2=[N+](CCC[N+](C)(C)C)c3ccc(S(=O)(=O)[O-])cc3C2(C)C)C(C)(C)c2ccccc21 | 
48% |  | CCCCN1/C(=C/C=C/C2=[N+](CCCC)c3ccc(Br)cc3C2(C)C)C(C)(C)c2cc(Br)ccc21 | 
100% | 1.15 µM | CC1(C)C(/C=C/C=C2/N(CCCc3ccccc3)c3ccc(Cl)cc3C2(C)C)=[N+](CCCc2ccccc2)c2ccc(Cl)cc21 | 
7% |  | CCN1/C(=C/C=C/C2=[N+](CC)c3ccc(Cl)cc3C2(C)C)C(C)(C)c2cc(Cl)ccc21 | 
8% |  | CCCC[N+]1=C(/C=C/C=C2/N(C)c3ccccc3C2(C)C)C(C)(C)c2ccccc21 | inhibition [3]: 32%; inhibition [4]: 79%
99% | 4 µM | CCCCN1/C(=C/C=C/c2sc3c4ccccc4ccc3[n+]2CCCC)Sc2c1ccc1ccccc21 | 
35% |  | CN1/C(=C/C=C/C2=[N+](CCCc3ccccc3)c3ccccc3C2(C)C)C(C)(C)c2ccccc21 | inhibition [3]: 96%; inhibition [4]: 101%
76% |  | C(/C=C/c1sc2ccccc2[n+]1CCCc1ccccc1)=C1/Sc2ccccc2N1CCCc1ccccc1 | 
 | 2.56 µM | CCCCN1/C(=C\C=C\C2=[N+](CCCC)c3ccc4ccccc4c3C2(C)C)C(C)(C)c2c1ccc1ccccc21 | 
88% | 6.43 µM | CCN1/C(=C/C=C/c2sc3cc(Br)ccc3[n+]2CC)Sc2cc(Br)ccc21 | 
inactive |  | CN1/C(=C/C=C/C2=[N+](CCCS(=O)(=O)[O-])c3ccccc3C2(C)C)C(C)(C)c2ccccc21 | 
inactive |  | CCCCN1/C(=C/C=C/C2=[N+](CCCC)c3ccccc3C2(C)C)C(C)(C)c2ccccc21 | inhibition [3]: 48%; inhibition [4]: 91%
41% |  | CC1(C)C(/C=C/C=C2/N(CCCc3ccccc3)c3ccccc3C2(C)C)=[N+](CCCc2ccccc2)c2ccccc21 | inhibition [3]: 101%; inhibition [4]: 100%
46% |  | CCN1/C(=C/C=C/c2sc3ccccc3[n+]2CC)Sc2ccccc21 | 

inhibition [1] | IC50 [2] | Structure (SMILES) | other results
101% | 1.25 µM | CC1(C)C(/C=C/C=C2/N(CCCc3ccccc3)c3ccc(Br)cc3C2(C)C)=[N+](CCCc2ccccc2)c2ccc(Br)cc21 | 
36% |  | CCCC[N+]1=C(/C=C/C=C2/N(C)c3ccccc3C2(C)C)C(C)(C)c2cc(Br)ccc21 | 
48% |  | CCCCN1/C(=C/C(/C=C/c2ccccc2)=C/c2sc3ccccc3[n+]2CCCC)Sc2ccccc21 | 
79% |  | CCCCN1/C(=C/C=C/c2sc3ccccc3[n+]2CCCC)Sc2ccccc21 | 
77% |  | CCCCN1/C(=C/C(C)=C/c2sc3ccccc3[n+]2CCCC)Sc2ccccc21 | 
inactive |  | CC[N+]1=C(C)C(C)(C)c2ccccc21 | inhibition [3]: inactive; inhibition [4]: inactive
inactive |  | CC[N+]1=C(/C=C/C=C2/N(C)c3ccccc3C2(C)C)C(C)(C)c2ccccc21 | inhibition [3]: 9%; inhibition [4]: 41%
4% |  | CCN1/C(=C\C=C\C2=[N+](CC)c3ccccc3C2(C)C)C(C)(C)c2ccccc21 | inhibition [3]: 42%; inhibition [4]: 60.6%
2% |  | CN1/C(=C/C=C/C2=[N+](CCC[N+](C)(C)C)c3ccccc3C2(C)C)C(C)(C)c2ccccc21 | 
91% |  | CCCCN1/C(=C/C=C/C2=[N+](CCCC)c3ccc4ccccc4c3C2(C)C)C(C)(C)c2c1ccc1ccccc21 | 
inactive |  | CCCC[N+]1=C(C)C(C)(C)c2ccccc21 | inhibition [3]: inactive; inhibition [4]: inactive
92% | 2.37 µM | CCN1/C(=C/C(C)=C/c2sc3c4ccccc4ccc3[n+]2CC)Sc2c1ccc1ccccc21 | 
70.2% | 5.76 µM | CC1(C)C(/C=C/C=C/C=C2/N(CCCc3ccccc3)c3ccc4ccccc4c3C2(C)C)=[N+](CCCc2ccccc2)c2ccc3ccccc3c21 | 
69% |  | CCN1/C(=C/C=C(Cl)/C=C/C2=[N+](CC)c3ccc4ccccc4c3C2(C)C)C(C)(C)c2c1ccc1ccccc21 | 
11% |  | CCN1/C(=C/C=C/C2=[N+](CC)c3ccc(Br)cc3C2(C)C)C(C)(C)c2cc(Br)ccc21 | 
27% |  | CCN1/C(=C/C=C/C2=[N+](CC)c3ccc4ccccc4c3C2(C)C)C(C)(C)c2c1ccc1ccccc21 | 
34% |  | CCCCN1/C(=C/C=C/C2=[N+](CCCC)c3ccc(Cl)cc3C2(C)C)C(C)(C)c2cc(Cl)ccc21 | 
89% | 3.39 µM | CCN1/C(=C/C=C/C=C/C2=[N+](CC)c3ccc4ccccc4c3C2(C)C)C(C)(C)c2c1ccc1ccccc21 | 

Structure (SMILES) | inhibition [1] | IC50 [2] | other results
CC1(C)C(/C=C/C=C2/N(CCCc3ccccc3)c3ccc4ccccc4c3C2(C)C)=[N+](CCCc2ccccc2)c2ccc3ccccc3c21 | 100% | 0.61 µM | IC50 [5]: 1.4 µM; IC50 [6]: 1.74 µM
CCCCN1/C(=C/C=C(Br)/C=C/C2=[N+](CCCC)c3ccc(Br)cc3C2(C)C)C(C)(C)c2cc(Br)ccc21 | 96% | 3.38 µM | IC50 [5]: 35.4 µM; IC50 [6]: 84.9 µM; IC50 [7]: 21.5 µM
CCCCN1/C(=C/C=C/c2sc3ccc(Br)cc3[n+]2CCCC)Sc2ccc(Br)cc21 | 91% | 2.03 µM | IC50 [5]: 8.36 µM; Ratio IC50 (Homo sapiens [8]): 3; Ratio IC50 (Homo sapiens [9]): 3; IC50 [7]: 7.23 µM
C(/C=C/c1sc2c3ccccc3ccc2[n+]1CCCc1ccccc1)=C1/Sc2c(ccc3ccccc23)N1CCCc1ccccc1 | 100% | 3.05 µM | IC50 [5]: 7.04 µM; IC50 [6]: 28.4 µM; Ratio IC50 (Homo sapiens [8]): 2; Ratio IC50 (Homo sapiens [9]): 2; Ratio IC50 (Homo sapiens [10]): > 9; IC50 [7]: 5.8 µM
